In general, Ki refers to a dissociation constant, usually derived from enzyme kinetics or from competition with a known ligand.

Calls of active or inactive are those of the source. The calls are words filed in the database; no cut-off is given here.

Experiment [1] can be described thus: Displacement of [3H]ditolylguanidine from sigma 2 receptor in rat liver membrane after 1.5 hrs by scintillation counting in presence of sigma 1 blocker (+)-pentazocine. Type of experiment: cell membranes. The method, boiled down: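 Rat liver membranes (~50 μg total protein per reaction) in 50 mM Tris-HCl pH 8.0 with 10 nM [³H]-DTG plus 100 nM cold (+)-pentazocine to mask σ1 sites. […] Filtration on PEI-pretreated GF/B, scintillation counting, one-site competition fit, Ki via Cheng-Prusoff.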

For experiment [2], the target named is Sigma non-opioid intracellular receptor 1 (Rattus norvegicus, UniProt Q9R0C9). Kind of experiment: Displacement of (+)-[3H]pentazocine from sigma 1 receptor in rat liver membrane after 1.5 hrs by scintillation counting. It is filed as cell membranes. The method, boiled down:
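Rat liver membranes (~50 μg total protein per reaction) incubated with 10 nM [³H]-(+)-pentazocine and serial dilutions of compound (stocks in DMSO) for 1.5 h at 32°C. […] Filtered through polyethyleneimine-pretreated GF/B filters, bound radioactivity counted by liquid scintillation. One-site competition fit, Ki by Cheng-Prusoff.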

Another experiment is filed under the species Rattus norvegicus. The experiment in a line: Selectivity ratio of Ki for rat sigma 1 receptor to Ki for rat sigma 2 receptor. Summed up: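 Ratio of Ki values from rat liver membrane competition binding: σ1 with 10 nM [³H]-(+)-pentazocine, σ2 with 10 nM [³H]-DTG plus 100 nM (+)-pentazocine; 1.5 h at 32°C, filtration and scintillation counting, Ki by Cheng-Prusoff.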

A further experiment has as its system RT-4. Kind of experiment: Displacement of [125I]IAF from sigma 2 receptor in human RT4 cells at 10 uM after 30 mins preincubation by photoaffinity labeling experiment. Type of experiment: cell-based. The method, boiled down:
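Fresh membranes from sonicated RT4 human bladder papilloma cells (200 μg protein per reaction) preincubated with compound in 50 mM Tris pH 7.4, 30 min, 32°C. Then 1 nM [¹²⁵I]-IAF (final 1% ethyl acetate) added for 30 min at 32°C, photoactivated 6 sec with mercury lamp, quenched in SDS/β-mercaptoethanol sample buffer; labeled receptor bands examined.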

Sequence of Sigma non-opioid intracellular receptor 1 (Q9R0C9 whole entry): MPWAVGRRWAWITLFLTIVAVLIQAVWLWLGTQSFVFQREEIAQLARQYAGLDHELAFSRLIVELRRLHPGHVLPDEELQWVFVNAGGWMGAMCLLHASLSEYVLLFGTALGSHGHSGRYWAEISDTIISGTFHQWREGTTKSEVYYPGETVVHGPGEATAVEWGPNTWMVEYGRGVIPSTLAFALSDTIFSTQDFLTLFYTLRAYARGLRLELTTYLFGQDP

Turning to `COc1ccc(C(=O)NCCCCN2CCc3ccc([N+](=O)[O-])cc3C2)c(OC)c1OC`, the values for the inhibitory constant (Ki) in experiment [1] and in experiment [2] were 0.0268 µM and 10.3 µM, respectively. Moreover, in the experiment filed under Rattus norvegicus, the Ratio Ki stood at 385.
Take `COc1cc2c(cc1OC)CN(CCCCNC(=O)c1ccccc1)CC2`: the Ki was 5.29 µM in experiment [1] and > 10000 µM in experiment [2].
The matching figures for `COc1cc2c(cc1OC)CN(CCCCNC(=O)c1cccc([N+](=O)[O-])c1)CC2`: > 10000 µM and 1210 µM.
Turning to `O=C1c2ccccc2C(=O)N1CCCCN1CCc2ccc([N+](=O)[O-])cc2C1`, the Ki in experiment [1] is 0.0213 µM; in experiment [2] it was 0.0875 µM. In addition, the Ratio Ki in the experiment filed under Rattus norvegicus worked out at 4.12. The result with RT-4 was Active.
For the compound `O=C(CCCN1CCC(O)(c2ccc(Cl)cc2)CC1)c1ccc(F)cc1`, the result in the experiment with RT-4 was Active.
For `COc1c(I)ccc(C(=O)NCCCCN2CCc3ccc([N+](=O)[O-])cc3C2)c1O`, the Ki worked out at 0.867 µM in experiment [1] and 74.7 µM in experiment [2]. Further, the Ratio Ki in the experiment listed under Rattus norvegicus is 86.2.
Turning to `COc1cccc(C(=O)NCCCCN2CCc3ccc([N+](=O)[O-])cc3C2)c1OC`, the Ki in experiment [1] is 12.9 µM; in experiment [2] it was 7.87 µM. Also, the Ratio Ki in the experiment listed under Rattus norvegicus was 0.61. Also, in the experiment on RT-4, the result was inactive.
In the case of `COc1cc2c(cc1OC)CN(CCCCNC(=O)c1ccc([N+](=O)[O-])cc1)CC2`, the Ki in experiment [1] worked out at 152 µM; in experiment [2] it was 14.7 µM. Further, the Ratio Ki in the experiment listed under Rattus norvegicus is 0.096.
The like results for `COc1cccc(C(=O)NCCCCN2CCc3ccc([N+](=O)[O-])cc3C2)c1O` were, in that order, 4 µM, 11.2 µM and 2.8.
The matching figures for `COc1cc2c(cc1OC)CN(CCCCNC(=O)c1cccc(OC)c1O)CC2`: 1.4 µM, 67.8 µM and 48.4.

For the origin of these results see ChEMBL document CHEMBL1926655, “Electron-donating para-methoxy converts a benzamide-isoquinoline derivative into a highly Sigma-2 receptor selective ligand” (Bioorg Med Chem, 2011).
